Data: ChEMBL document CHEMBL1144630, “Indole derivatives as potent inhibitors of 5-lipoxygenase: design, synthesis, biological evaluation, and molecular modeling” (Bioorg Med Chem Lett, 2007)

Key:
[1] = molecular target: T1, Polyunsaturated fatty acid 5-lipoxygenase (Rattus norvegicus) (UniProt P12527); conditions: at 5 µM
T1 sequence (whole entry): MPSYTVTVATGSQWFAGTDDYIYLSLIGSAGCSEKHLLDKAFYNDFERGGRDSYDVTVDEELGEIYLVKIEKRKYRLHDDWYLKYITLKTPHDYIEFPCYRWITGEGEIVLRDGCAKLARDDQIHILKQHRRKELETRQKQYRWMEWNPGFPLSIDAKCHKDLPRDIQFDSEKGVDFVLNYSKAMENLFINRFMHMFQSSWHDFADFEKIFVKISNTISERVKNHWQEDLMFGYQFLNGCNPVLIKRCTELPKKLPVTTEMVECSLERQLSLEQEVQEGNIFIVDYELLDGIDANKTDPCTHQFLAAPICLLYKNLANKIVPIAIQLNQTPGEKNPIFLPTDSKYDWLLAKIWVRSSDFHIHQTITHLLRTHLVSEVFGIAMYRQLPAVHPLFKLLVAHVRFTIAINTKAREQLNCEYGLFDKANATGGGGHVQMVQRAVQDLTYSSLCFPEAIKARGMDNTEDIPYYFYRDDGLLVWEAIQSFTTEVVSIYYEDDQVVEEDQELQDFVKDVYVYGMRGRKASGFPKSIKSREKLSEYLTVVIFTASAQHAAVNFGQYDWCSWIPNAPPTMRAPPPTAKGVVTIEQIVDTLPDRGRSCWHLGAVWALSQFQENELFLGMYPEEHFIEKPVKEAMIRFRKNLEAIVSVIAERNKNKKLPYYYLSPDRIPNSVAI

[2] = molecular target: T2, Polyunsaturated fatty acid 5-lipoxygenase (Rattus norvegicus, UniProt P12527); test: Inhibition of 5-LOX in rat peritoneal leukocytes; type: cell-based
T2 sequence (P12527 whole entry): T1 sequence (whole entry)
Method in brief: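 Cell-based 5-LOX assay in rat peritoneal leukocytes, quantified with a commercial kit. Selected compounds went on to concentration–response testing to derive IC50. Values are means of three determinations, each within 10% of the mean.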

| inhibition [1] | IC50 [2] | Compound |
| --- | --- | --- |
| 25.8% | 74000 nM | O=C(CCCc1cn(Cc2ccccc2)c2ccccc12)N1CCOCC1 |
| 72.9% | 3160 nM | COc1ccc2[nH]c(C)c(CCCC(=O)N3CCOCC3)c2c1 |
| 95.4% | 850 nM | O=C(CCCc1cn(Cc2ccccc2)c2ccccc12)N1CCNCC1 |
| 71.2% | – | COc1ccc2[nH]c(C)c(CCCC(=O)N3CCN(C(=O)OC(C)(C)C)CC3)c2c1 |
| 32.4% | – | O=C(CCCc1cn(C(=O)c2ccc(Cl)cc2)c2ccccc12)N1CCOCC1 |
| 71.3% | 1330 nM | Cc1[nH]c2ccc(Cl)cc2c1CCCC(=O)N1CCOCC1 |
| 63.8% | 3170 nM | O=C(CCc1cn(Cc2ccccc2)c2ccccc12)N1CCOCC1 |
| 58.2% | – | O=C(CCCc1cn(C(=O)c2ccccc2)c2ccccc12)N1CCOCC1 |
| 21% | – | O=C(Cc1cn(C(=O)c2ccccc2)c2ccccc12)N1CCOCC1 |
| 15.9% | – | O=C(Cc1c[nH]c2ccccc12)N1CCOCC1 |
| 80.2% | 950 nM | Cc1c(CCCC(=O)N2CCOCC2)c2cc(Cl)ccc2n1Cc1ccccc1 |
| 64.2% | 2380 nM | COC1(c2cc(F)cc(OCCc3c[nH]c4ccccc34)c2)CCOCC1 |
| 34.6% | – | Cc1ccc(Cn2cc(CC(=O)N3CCOCC3)c3ccccc32)cc1 |
| 23.4% | – | O=C(CCc1cn(C(=O)c2ccccc2)c2ccccc12)N1CCOCC1 |
| 55.2% | – | Cc1ccc(Cn2cc(CCC(=O)N3CCOCC3)c3ccccc32)cc1 |
| 38.2% | – | CC(C)(C)OC(=O)N1CCN(C(=O)CCCc2cn(Cc3ccccc3)c3ccccc23)CC1 |
| 33.9% | – | Cc1ccc(Cn2cc(CCCC(=O)N3CCOCC3)c3ccccc32)cc1 |
| 84.1% | 740 nM | CC(C)(C)OC(=O)N1CCN(C(=O)CCCc2c[nH]c3ccccc23)CC1 |

| inhibition [1] | IC50 [2] | Compound |
| --- | --- | --- |
| 26.7% | – | O=C(CCCc1cn(Cc2ccc(Cl)c(Cl)c2)c2ccccc12)N1CCOCC1 |
| 41.6% | – | c1ccc(Cn2cc(CCCCN3CCOCC3)c3ccccc32)cc1 |
| 26.4% | – | COc1ccc2c(c1)c(CCCC(=O)N1CCOCC1)c(C)n2Cc1ccc(C)cc1 |
| 46.5% | – | COc1ccc2c(c1)c(CCCOc1cc(F)cc(C3(OC)CCOCC3)c1)c(C)n2Cc1ccccc1 |
| 26% | – | O=C(CCc1cn(C(=O)c2ccc(Cl)cc2)c2ccccc12)N1CCOCC1 |
| 41.4% | – | O=C(Cc1cn(Cc2ccccc2)c2ccccc12)N1CCOCC1 |
| 31.8% | – | COC1(c2cc(F)cc(OCCc3cn(Cc4ccccc4)c4ccccc34)c2)CCOCC1 |
| 23.9% | – | CS(=O)(=O)N1CCN(C(=O)CCCc2cn(Cc3ccccc3)c3ccccc23)CC1 |
| 38.5% | – | O=C(CCc1cn(Cc2ccc(Cl)c(Cl)c2)c2ccccc12)N1CCOCC1 |
| 86.9% | – | CC(c1cc2ccccc2s1)N(O)C(N)=O (stereo not drawn) |
| 51.5% | – | COc1ccc2c(c1)c(CCCC(=O)N1CCN(C(=O)OC(C)(C)C)CC1)c(C)n2Cc1ccccc1 |
| 62.3% | 2060 nM | O=C(CCCc1c[nH]c2ccccc12)N1CCOCC1 |
| 54.2% | – | COc1ccc2c(c1)c(CCCC(=O)N1CCOCC1)c(C)n2Cc1ccccc1 |
| 64.6% | – | COc1ccc2c(c1)c(CCCC(=O)N1CCNCC1)c(C)n2Cc1ccccc1 |
| 22.4% | – | O=C(Cc1cn(C(=O)c2ccc(Cl)cc2)c2ccccc12)N1CCOCC1 |
| 37.9% | – | Cc1c(CCCC(=O)N2CCOCC2)c2cc(Cl)ccc2n1Cc1ccc(Cl)cc1 |
| 81.9% | 870 nM | O=C(Cc1cn(Cc2ccc(Cl)c(Cl)c2)c2ccccc12)N1CCOCC1 |
| 33% | – | O=C(CCc1c[nH]c2ccccc12)N1CCOCC1 |

| Compound | inhibition [1] | IC50 [2] |
| --- | --- | --- |
| COc1ccc2c(c1)c(CCCC(=O)N1CCOCC1)c(C)n2C(=O)c1ccc(Cl)cc1 | 70.2% | 2250 nM |
